{"source": "ChEMBL document CHEMBL1136801", "about": "“Cyclopropane-containing polyamine analogues are efficient growth inhibitors of a human prostate tumor xenograft in nude mice” (J Med Chem, 2003)", "key": {"DuPro": {"system": "DuPro", "assay": "Growth inhibitory effect was assessed against the human prostate tumor cell line DuPro using MTT assay", "type": "functional", "details": "read-out: ID50 (the source's name)", "outline": "(§1)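 Cells seeded at 500 per well and incubated overnight at 37 °C in humidified 95% air/5% CO2, then exposed to serially diluted drug for 6 days, each concentration in quadruplicate, with buffer controls. MTT (5 mg/mL solution) added for 4 h at 37 °C; lysed overnight at 37 °C in SDS/DMF buffer, pH 4.8; absorbance at 570 nm. ID50 is the concentration giving 50% growth inhibition.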"}, "DU-145": {"system": "DU-145", "assay": "Growth inhibitory effect was assessed against the human prostate tumor cell line Du-145 using MTT assay", "type": "functional", "details": "read-out: ID50 (the source's name)", "outline": "as §1"}, "Mus musculus [1]": {"system": "Mus musculus", "assay": "Toxicity studies on male athymic NCr-nu mice administered ip daily for 5 consecutive days then rested for 10 days, and a second cycle of treatment also followed the q1d x 5 schedule; Death of all three mice", "type": "organism-based", "details": "in vivo, 240 h"}, "PC-3": {"system": "PC-3", "assay": "Growth inhibitory effect was assessed against the human prostate tumor cell line PC-3 using MTT assay", "type": "functional", "details": "read-out: ID50 (the source's name)", "outline": "as §1"}, "[2]": {"assay": "(§2) Toxicity studies on male athymic NCr-nu mice administered ip daily for 5 consecutive days then rested for 10 days, and a second cycle of treatment also followed the q1d x 5 schedule", "type": "organism-based", "details": "mouse, in vivo, read-out: Lethality"}, "Mus musculus [3]": {"system": "Mus musculus", "assay": "as §2", "type": "organism-based", "details": "in vivo, 240 h"}, "Mus musculus [4]": {"system": "Mus musculus", "assay": "Toxicity studies on male athymic NCr-nu mice administered ip daily for 5 consecutive days then rested for 10 days, and a second cycle of treatment also followed the q1d x 5 schedule; Two treatment-related deaths out of three animals", "type": "organism-based", "details": "in vivo, 240 h"}, "Mus musculus [5]": {"system": "Mus musculus", "assay": "Toxicity studies on male athymic NCr-nu mice administered ip daily for 5 consecutive days then rested for 10 days, and a second cycle of treatment also followed the q1d x 5 schedule; Death of all treated mice", "type": "organism-based", "details": "in vivo, 240 h"}}}
{"smiles": "CCNCC1CC1CNCCCCNCC1CC1CNCC.Cl", "note": "(stereo not given)", "values": [{"measurement": "IC50", "setting": "DuPro", "value": 260, "unit": "nM"}, {"measurement": "IC50", "setting": "DU-145", "value": 60, "unit": "nM"}, {"measurement": "Lethal dose", "setting": "Mus musculus [1]", "value": 75, "unit": "mg/kg"}, {"measurement": "IC50", "setting": "PC-3", "value": "> 31200", "unit": "nM"}]}
{"smiles": "CCNCCCCNCCCCNCCCCNCCCCNCC1CC1CNCCCCNCCCCNCCCCNCCCCNCC", "note": "(stereo not given)", "values": [{"measurement": "IC50", "setting": "DuPro", "value": 340, "unit": "nM"}, {"measurement": "IC50", "setting": "DU-145", "value": 200, "unit": "nM"}, {"measurement": "IC50", "setting": "PC-3", "value": 400, "unit": "nM"}, {"measurement": "mortality at 240 h", "setting": "[2]", "value": 100, "unit": "%"}]}
{"smiles": "CCNCCCCNCC1CC1CNCCCCNCCCCNCC1CC1CNCCCCNCCCCNCC1CC1CNCCCCNCC.Cl", "note": "(stereo not given)", "values": [{"measurement": "IC50", "setting": "DuPro", "value": 200, "unit": "nM"}, {"measurement": "IC50", "setting": "DU-145", "value": 220, "unit": "nM"}, {"measurement": "IC50", "setting": "PC-3", "value": 300, "unit": "nM"}, {"measurement": "Lethal dose", "setting": "Mus musculus [3]", "value": 25, "unit": "mg/kg"}]}
{"smiles": "CCNCCCCNCC1CC1CNCCCCNCC1CC1CNCCCCNCC.Cl", "note": "(stereo not given)", "values": [{"measurement": "IC50", "setting": "DuPro", "value": 380, "unit": "nM"}, {"measurement": "IC50", "setting": "DU-145", "value": 120, "unit": "nM"}, {"measurement": "Lethal dose", "setting": "Mus musculus [4]", "value": 25, "unit": "mg/kg"}, {"measurement": "IC50", "setting": "PC-3", "value": "> 31200", "unit": "nM"}]}
{"smiles": "CCNCC1CC1CNCC1CC1CNCC1CC1CNCC.Cl", "note": "(stereo not given)", "values": [{"measurement": "IC50", "setting": "DuPro", "value": 630, "unit": "nM"}, {"measurement": "Lethal dose", "setting": "Mus musculus [5]", "value": 75, "unit": "mg/kg"}, {"measurement": "IC50", "setting": "DU-145", "value": 80, "unit": "nM"}, {"measurement": "IC50", "setting": "PC-3", "value": "> 31500", "unit": "nM"}]}
